The text below walks through data of ChEMBL document CHEMBL4609998 (Bioorg Med Chem, 2020).

For one test, the species on record is Homo sapiens. In words: Antiproliferative activity against human G317 cell spheroid assessed as reduction in cell viability incubated for 8 days. The class given is functional. In a few lines:
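G317 patient-derived glioma cells (4 × 10^3) spun into ultra-low attachment round-bottom wells (1000g, 4 °C, 10 min), left 2 days to form spheroids, then exposed to inhibitors at 4 concentrations from 10 nM to 10 μM for 8 days. Imaged on day 10; spheroid area quantified by image analysis. Mean ± SEM of 6 spheroids from two cultures.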

The test system of test [1] is U-87 MG. In words: Antiproliferative activity against human U87 cells assessed as reduction in cell viability at 3 to 300 uM incubated for 5 days by Prestoblue reagent based assay. In kind it is functional. Conditions: U-87MG ATCC. In a few lines:
(§1)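 Library screen: U87 (1 × 10^3/well) and T98 (5 × 10^2/well) cells seeded 48 h ahead, then exposed for 5 d to three concentrations (3, 30 and 300 μM). Viability by PrestoBlue; EC50 derived from the resulting dose-response curves. Means of three independent experiments in triplicate.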

Test [2] relates to T98. In words: Antiproliferative activity against human T98 cells assessed as reduction in cell viability at 3 to 300 uM incubated for 5 days by Prestoblue reagent based assay. In kind it is functional. In a few lines: as §1
In test [3] the test system is T98. The experiment in a line: Antiproliferative activity against human T98 cells assessed as reduction in cell viability at 1 to 1000 nM incubated for 5 days by Prestoblue reagent based assay. The class given is functional. In a few lines:
(§2)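 U87 (1 × 10^3/well) or T98 (5 × 10^2/well) cells, grown in DMEM with 10% FBS and 2 mM glutamine, plated 48 h before dosing at 1–1,000 nM. Viability read with PrestoBlue at day 5; EC50 values taken from dose-response curves. Mean ± SEM, three independent experiments in triplicate.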

The test system of test [4] is U-87 MG. In words: Antiproliferative activity against human U87 cells assessed as reduction in cell viability at 1 to 1000 nM incubated for 5 days by Prestoblue reagent based assay. The following applies: U-87MG ATCC. The class given is functional. In a few lines: as §2
Test [5] relates to U-87 MG. The experiment in a line: Synergistic antiproliferative activity against human U87 cells assessed as reduction in cell viability at 10 to 1000 nM in presence of GDC0941 incubated for 5 days by Prestoblue reagent based assay. In kind it is functional. The following applies: U-87MG ATCC.
For test [6], the system named is T98. The experiment in a line: Synergistic antiproliferative activity against human T98 cells assessed as reduction in cell viability at 10 to 1000 nM in presence of GDC0941 incubated for 5 days by Prestoblue reagent based assay. In kind it is functional.
Test [7] relates to T98. The experiment in a line: Antiproliferative activity against human T98 cells assessed as reduction in cell viability incubated for 5 days by Prestoblue reagent based assay. The class given is functional. The following applies: T98, 120 h. In a few lines: (§3)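 Glioma lines in DMEM/10% FBS/2 mM glutamine: U87 at 1 × 10^3 and T98 at 5 × 10^2 cells/well, incubated 48 h, then treated over 1–30,000 nM for 5 d. PrestoBlue viability; EC50 calculated from dose-response curves. Mean ± SEM, 3 independent experiments in triplicate.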

Test [8] concerns U-87 MG. The experiment in a line: Antiproliferative activity against human U87 cells assessed as reduction in cell viability incubated for 5 days by Prestoblue reagent based assay. The class given is functional, U-87MG ATCC. Conditions: 120 h. In a few lines:
as §3

Test [9] deals with U-87 MG. The experiment in a line: Antiproliferative activity against human U87 cells assessed as reduction in cell viability at 1 to 30000 nM incubated for 5 days by Prestoblue reagent based assay. In kind it is functional. The following applies: U-87MG ATCC. In a few lines:
as §3

Test [10] deals with T98. In words: Antiproliferative activity against human T98 cells assessed as reduction in cell viability at 1 to 30000 nM incubated for 5 days by Prestoblue reagent based assay. The class given is functional. In a few lines: as §3
Test [11] deals with T98. The experiment in a line: Synergistic antiproliferative activity against human T98 cells assessed as reduction in cell viability at 100 nM in presence of GDC0941 incubated for 5 days by Prestoblue reagent based assay. In kind it is functional.

Activity calls are given as the source filed them. No cut-off for these calls is given here.

As for `CCc1c2c(nc3ccc(O)cc13)-c1cc3c(c(=O)n1C2)COC(=O)[C@]3(O)CC`, in the test listed under Homo sapiens, the inhibition result is “Dose-dependent effect”.
For the compound `Nc1nc2cc(-c3nn(CC4CCCC4)c4ncnc(N)c34)ccc2o1`, the inhibition result with U-87 MG [1], in the test on T98 [2], in the test with T98 [3] and in the test with U-87 MG [4] was “Active” each time. Further, in the test listed under Homo sapiens, the inhibition result was “Dose-dependent effect”. Besides, the result in the test on U-87 MG [5] and in the test on T98 [6] was Active.
One may read the EC50 as the concentration that produces a half-maximal response. Consider `Nc1nc2cc(-c3nn(CC4OCCO4)c4ncnc(N)c34)ccc2o1`, for which the inhibition entry with U-87 MG [1] and in the test on T98 [2] was “Active” throughout. Also, the EC50 in the test with T98 [7] and in the test on U-87 MG [8] was 0.1 to 0.15 µM each time.
Turning to `Nc1ncnc2c1c(-c1cnc3[nH]ccc3c1)nn2CC1CCCC1`, the inhibition result in the test on U-87 MG [9] and with T98 [10] was “Active” in each case.
For `CNc1ncc2c(-c3ccc4oc(N)nc4c3)nn(CC3CCCC3)c2n1`, the inhibition result in the test on U-87 MG [9] and in the test on T98 [10] was “Active” throughout.
Turning to `Nc1nc2cc(-c3nn(C[C@@H]4CCCO4)c4ncnc(N)c34)ccc2o1`, the inhibition entry with U-87 MG [1] and with T98 [2] was “Active” each time. The EC50 in the test with T98 [7] and in the test with U-87 MG [8] was 0.1 to 0.15 µM each time.
For the compound `CCOC(Cn1nc(-c2ccc3oc(N)nc3c2)c2c(N)ncnc21)OCC`, the inhibition result in the test on U-87 MG [1], with T98 [2], in the test with T98 [3] and in the test with U-87 MG [4] was “Active” each time. Further, the EC50 in the test with T98 [7] and in the test on U-87 MG [8] was 0.1 to 0.15 µM throughout. In addition, in the test filed under Homo sapiens, the inhibition result is “Dose-dependent effect”. In the test on T98 [11], the outcome was Active.
For the compound `COC(Cn1nc(-c2ccc3oc(N)nc3c2)c2c(N)ncnc21)OC`, the inhibition result in the test with U-87 MG [1] and in the test on T98 [2] was “Active” throughout. Also, the EC50 in the test with T98 [7] and in the test on U-87 MG [8] was 0.1 to 0.15 µM throughout.
In the case of `CC(C)n1nc(-c2ccc3oc(N)nc3c2)c2c(N)ncnc21`, the inhibition result in the test listed under Homo sapiens was “Dose-dependent effect”.
Regarding `Nc1nc2cc(-c3nn(CC4CCCO4)c4ncnc(N)c34)ccc2o1` (stereo unspecified), the inhibition result with U-87 MG [1] and in the test on T98 [2] was “Active” in each case. The EC50 with T98 [7] and in the test on U-87 MG [8] was 0.1 to 0.15 µM each time.
Turning to `Nc1nc2cc(-c3nn(C[C@H]4CCCO4)c4ncnc(N)c34)ccc2o1`, the inhibition result in the test with U-87 MG [1] and with T98 [2] was “Active” throughout. In addition, the EC50 with T98 [7] and in the test on U-87 MG [8] was 0.1 to 0.15 µM in each case.
